In ChEMBL document CHEMBL4834403, “Design and Synthesis of Novel Epigenetic Inhibitors Targeting Histone Deacetylases, DNA Methyltransferase 1, and Lysine Methyltransferase G9a with In Vivo Efficacy in Multiple Myeloma” (J Med Chem, 2021):
Calls of active or inactive are those of the source. The calls are words filed in the database; no cut-off is given here.

Legend:
[1] = Intrinsic clearance in mouse pooled hepatocytes; format: ADME, cell-based, Hepatocyte; conditions: read-out: CLH
[2] = Permeability of the compound in PBS/EtOH buffer (70:30) incubated for 18 hrs by UV plate reader based PAMPA assay; format: ADME; conditions: read-out: permeability
MM1.S [3] = experiment: Induction of DNA hypomethylation in human MM1.S cells assessed as CPG hypomethylation at position 5 at 10 nM measured after 5 days relative to control; format: cell-based; conditions: time 5.0 day
Procedure, shortened: (§1)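 MM1.S cells dosed every day for 5 days at 2 μM or 10 nM. DNA methylation at CpGs of the POU4F2 promoter read by pyrosequencing; run in duplicate.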

[4] = AUC (0 to 24 hrs) in BALB/c RAG2-/- gammaC-/- mouse at 10 mg/kg, ip measured up to 24 hrs by UPLC-triple quadrupole MS analysis; format: ADME, organism-based; set-up: route intraperitoneal, dose 10 mg/kg, time <=24; conditions: in vivo
MM1.S [5] = experiment: Induction of DNA hypomethylation in human MM1.S cells assessed as CPG hypomethylation at position 4 at 10 nM measured after 5 days relative to control; format: cell-based; conditions: time 5.0 day; procedure, shortened: as §1
CYP2C9 = CYP2C9 (Homo sapiens, UniProt P11712); experiment: Inhibition of CYP2C9 in human liver microsomes at 10 uM incubated for 10 mins in presence of NADPH by LC-MS/MS analysis relative to control; format: ADME
Chain of CYP2C9 (P11712 whole entry): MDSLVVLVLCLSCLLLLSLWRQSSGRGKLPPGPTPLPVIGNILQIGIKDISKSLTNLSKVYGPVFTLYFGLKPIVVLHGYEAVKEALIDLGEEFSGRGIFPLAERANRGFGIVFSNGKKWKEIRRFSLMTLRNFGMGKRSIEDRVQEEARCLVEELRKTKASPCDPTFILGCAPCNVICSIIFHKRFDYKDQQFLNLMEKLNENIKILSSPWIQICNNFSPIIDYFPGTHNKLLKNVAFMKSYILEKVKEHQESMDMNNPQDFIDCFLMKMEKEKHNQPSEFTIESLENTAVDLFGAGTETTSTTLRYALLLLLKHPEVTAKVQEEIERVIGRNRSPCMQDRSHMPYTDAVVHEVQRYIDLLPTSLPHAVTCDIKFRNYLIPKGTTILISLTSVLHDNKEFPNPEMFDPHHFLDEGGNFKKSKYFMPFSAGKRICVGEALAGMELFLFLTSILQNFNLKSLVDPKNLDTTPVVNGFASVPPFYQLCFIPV

CYP1A2 = target: T1, CYP1A2 (Homo sapiens, UniProt P05177); experiment: Inhibition of CYP1A2 in human liver microsomes at 10 uM incubated for 10 mins in presence of NADPH by LC-MS/MS analysis relative to control; format: ADME
T1 sequence (P05177 whole entry): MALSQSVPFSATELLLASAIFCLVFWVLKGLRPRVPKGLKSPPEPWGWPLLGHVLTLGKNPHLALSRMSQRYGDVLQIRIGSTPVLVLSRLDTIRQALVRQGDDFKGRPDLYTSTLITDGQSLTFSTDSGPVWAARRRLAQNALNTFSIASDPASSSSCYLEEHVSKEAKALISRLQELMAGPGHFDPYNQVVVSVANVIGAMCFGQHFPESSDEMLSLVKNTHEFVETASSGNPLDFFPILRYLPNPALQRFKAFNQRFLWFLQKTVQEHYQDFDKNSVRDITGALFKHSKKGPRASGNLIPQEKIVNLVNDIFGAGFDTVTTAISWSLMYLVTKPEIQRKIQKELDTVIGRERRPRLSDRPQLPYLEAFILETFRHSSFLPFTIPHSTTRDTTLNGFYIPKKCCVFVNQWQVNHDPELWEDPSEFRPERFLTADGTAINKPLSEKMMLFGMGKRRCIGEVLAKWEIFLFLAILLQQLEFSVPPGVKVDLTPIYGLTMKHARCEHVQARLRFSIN

[6] = Kinetic solubility of the compound; format: physicochemical; conditions: read-out: Kinetic_solubility
[7] = AUC (0 to 24 hrs) in BALB/c RAG2-/- gammaC-/- mouse at 10 mg/kg, ip using 80% saline 10% Tween20 and 10% DMSO formulation measured up to 24 hrs by UPLC-triple quadrupole MS analysis; format: ADME, organism-based; set-up: route intraperitoneal, dose 10 mg/kg, time <=24; conditions: in vivo
[8] = Stability of the compound in mouse pooled hepatocytes assessed as parent compound remaining incubated for 60 mins; format: ADME, cell-based, Hepatocyte; conditions: read-out: Stabilty
[9] = target: T2, Histone-lysine N-methyltransferase EHMT2 (Homo sapiens) (UniProt Q96KQ7); experiment: Inhibition of G9A in human MM1.S cells assessed as decrease in H3K9Me2 levels up to 1000 nM after 48 hrs by Western blot analysis; format: cell-based; conditions: dose nM <=1000, time 48.0 hrs
T2 sequence (whole entry): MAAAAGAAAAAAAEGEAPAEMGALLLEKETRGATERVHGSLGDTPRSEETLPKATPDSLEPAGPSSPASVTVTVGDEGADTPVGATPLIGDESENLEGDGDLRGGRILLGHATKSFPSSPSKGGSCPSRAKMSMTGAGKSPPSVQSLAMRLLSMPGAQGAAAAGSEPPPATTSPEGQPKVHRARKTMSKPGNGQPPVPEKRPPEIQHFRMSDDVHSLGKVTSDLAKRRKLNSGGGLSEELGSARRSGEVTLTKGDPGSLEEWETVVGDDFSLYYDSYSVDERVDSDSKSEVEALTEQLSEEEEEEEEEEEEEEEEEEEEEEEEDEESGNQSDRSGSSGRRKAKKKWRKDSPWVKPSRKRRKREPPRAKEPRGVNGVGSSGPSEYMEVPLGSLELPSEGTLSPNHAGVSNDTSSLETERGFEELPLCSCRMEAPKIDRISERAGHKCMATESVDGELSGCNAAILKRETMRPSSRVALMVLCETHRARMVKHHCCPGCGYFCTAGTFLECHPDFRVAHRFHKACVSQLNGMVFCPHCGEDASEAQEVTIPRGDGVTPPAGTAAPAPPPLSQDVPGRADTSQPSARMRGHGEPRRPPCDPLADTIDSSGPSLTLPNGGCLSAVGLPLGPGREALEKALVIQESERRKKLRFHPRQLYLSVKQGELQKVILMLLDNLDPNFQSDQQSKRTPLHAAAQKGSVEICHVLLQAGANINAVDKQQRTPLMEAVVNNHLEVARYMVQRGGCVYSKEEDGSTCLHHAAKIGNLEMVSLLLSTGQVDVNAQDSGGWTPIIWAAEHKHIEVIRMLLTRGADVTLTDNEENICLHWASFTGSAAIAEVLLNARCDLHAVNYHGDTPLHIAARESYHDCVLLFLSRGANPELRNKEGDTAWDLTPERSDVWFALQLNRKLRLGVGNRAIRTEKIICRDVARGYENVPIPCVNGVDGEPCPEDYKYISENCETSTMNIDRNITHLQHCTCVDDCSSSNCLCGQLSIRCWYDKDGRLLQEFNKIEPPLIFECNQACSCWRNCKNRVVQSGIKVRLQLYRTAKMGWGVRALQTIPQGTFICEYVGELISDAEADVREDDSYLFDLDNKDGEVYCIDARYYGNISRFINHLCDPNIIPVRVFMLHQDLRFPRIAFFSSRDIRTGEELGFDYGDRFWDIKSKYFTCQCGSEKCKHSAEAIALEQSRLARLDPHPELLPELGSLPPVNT
Procedure, shortened: (§2)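 MM1.S cells exposed 48 h across a concentration range. Global H3K9Ac and H3K9me2 read by Western blot; run in duplicate.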

CYP2D6 = CYP2D6 (Homo sapiens, UniProt P10635); experiment: Inhibition of CYP2D6 in human liver microsomes at 10 uM incubated for 10 mins in presence of NADPH by LC-MS/MS analysis relative to control; format: ADME
Chain of CYP2D6 (P10635 whole entry): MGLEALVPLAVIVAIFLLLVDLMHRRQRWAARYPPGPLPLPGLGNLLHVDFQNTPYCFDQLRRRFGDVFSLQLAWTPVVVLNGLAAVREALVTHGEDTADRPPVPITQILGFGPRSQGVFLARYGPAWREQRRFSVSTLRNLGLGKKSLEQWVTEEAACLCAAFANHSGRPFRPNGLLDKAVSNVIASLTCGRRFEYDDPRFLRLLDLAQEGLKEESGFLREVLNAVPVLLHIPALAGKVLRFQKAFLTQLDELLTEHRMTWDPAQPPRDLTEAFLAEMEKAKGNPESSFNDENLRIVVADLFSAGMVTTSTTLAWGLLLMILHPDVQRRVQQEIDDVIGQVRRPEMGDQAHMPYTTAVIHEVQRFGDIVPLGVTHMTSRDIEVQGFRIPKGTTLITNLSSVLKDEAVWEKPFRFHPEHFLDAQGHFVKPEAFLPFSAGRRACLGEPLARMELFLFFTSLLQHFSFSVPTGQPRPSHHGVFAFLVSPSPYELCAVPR

MM1.S [10] = experiment: Induction of DNA hypomethylation in human MM1.S cells assessed as CPG hypomethylation at position 3 at 2 uM measured after 5 days relative to control; format: cell-based; conditions: time 5.0 day; procedure, shortened: as §1
[11] = Toxicity in mouse assessed as mouse death at 10 mg/kg, ip after 10 mins; format: organism-based; conditions: in vivo
Procedure, shortened: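 Observation made during a preliminary pharmacokinetic study with i.p. dosing, n = 5 mice per dose level, with blood extraction after administration.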

[12] = target: T2, Histone-lysine N-methyltransferase EHMT2 (Homo sapiens); experiment: Inhibition of G9A in human MM1.S cells assessed as decrease in H3K9Me2 levels > 1 uM after 48 hrs by Western blot analysis; format: cell-based; conditions: dose microM >1, time 48.0 hrs; procedure, shortened: as §2

SMILES | CLint scaled [1] | Papp at 18 h [2] | Activity (MM1.S [3]) | AUC(0-t) [4] | Activity (MM1.S [5]) | inhibition at 10 min, 10 µM (CYP2C9) | inhibition at 10 min, 10 µM (CYP1A2) | solubility kinetic [6] | AUC(0-t) [7] | remaining at 1 h [8] | inhibition [9] | inhibition at 10 min, 10 µM (CYP2D6) | Activity (MM1.S [10]) | Activity [11] | inhibition [12]
COc1cc2nc(-c3ccc(C)o3)cc(NCC3CCN(c4ncc(C(=O)NO)cn4)CC3)c2cc1OC | 411 mL/min/kg | 0.504 ×10⁻⁶ cm/s | 10% | 0.591 µM·h | 10% | 0% | 58.8% | < 0.987 µg/mL | 0.916 µM·h | 14.3% | inactive | 10.8% | – | – | –
COc1cc2c(NCC3CCN(c4ncc(C(=O)NO)cn4)CC3)cc(-c3ccc(C)o3)nc2cc1OCCCN1CCCC1 | – | – | – | – | – | – | – | – | – | – | – | – | 15% | Toxic | Active
